Measured values from paper PMC8959088 (Journal of the American Chemical Society, 2022).

Biological target: KIX domain of p300/CBP (KIX–MLL interaction) (Mus musculus, UniProt P45481)
Assay: competition fluorescence polarization assay, inhibition of KIX–MLL interaction
Type: binding
Method in brief: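 Competition fluorescence polarization format: test peptidomimetic competes with fluorescently labeled MLL peptide for KIX, and Ki is derived from the competition data.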

Sequence of KIX domain of p300/CBP (KIX–MLL interaction) (P45481 586-665 limits assumed): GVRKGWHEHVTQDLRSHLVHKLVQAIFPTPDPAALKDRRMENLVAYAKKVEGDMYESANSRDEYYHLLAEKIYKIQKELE

Ki: > 1000 µM
Substance: Ac-SDIMDFVLKNTP-NH2 [MLL^847–858, Ac-SDIMDFVLKNTP-NH2]
